Data on seven molecules can be found in ChEMBL document CHEMBL3259728, “Design, synthesis and biological evaluation of some novel substituted quinazolines as antitumor agents” (2014).

Common to all, as to format: functional
Assay [1] relates to MDA-MB-468. The experiment in a line: Growth inhibition of human MDA-MB-468 cells assessed as cell growth at 10 uM after 48 hrs by SRB assay. As to conditions: MDA-MB-468, 48 h, read-out: GI. In a few lines: (§1)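 NCI-60 primary one-dose screen run at the US NCI, with human tumour lines from nine cancer types. Compound added once at 10^-5 M, followed by 48 h incubation. End point was sulforhodamine B protein staining read spectrophotometrically. Result given as percent growth of treated cells against untreated controls, reported as % growth inhibition.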
On the technique in general: The SRB assay estimates cell density from bound dye.

The subject of assay [2] is MDA-MB-231. The experiment in a line: Growth inhibition of human MDA-MB-231 cells at 10 uM after 48 hrs by SRB assay. As to conditions: MDA-MB-231, 48 h, read-out: GI. In a few lines:
as §1

Assay [3] can be described thus: Growth inhibition of human RXF393 cells at 10 uM after 48 hrs by SRB assay. Particulars: RXF 393, 48 h, read-out: GI. In outline:
as §1

Assay [4] relates to SK-OV-3. Put plainly: Growth inhibition of human SKOV3 cells at 10 uM after 48 hrs by SRB assay. As to conditions: SK-OV-3, 48 h, read-out: GI. In outline: as §1
A short description of assay [5]: Growth inhibition of human OVCAR4 cells at 10 uM after 48 hrs by SRB assay. Particulars: OVCAR-4, 48 h, read-out: GI. In outline: as §1
The subject of assay [6] is IGROV-1. The experiment in a line: Growth inhibition of human IGROV1 cells at 10 uM after 48 hrs by SRB assay. Particulars: IGROV-1, 48 h, read-out: GI. In a few lines: as §1
The nature of assay [7]: Growth inhibition of human UACC257 cells at 10 uM after 48 hrs by SRB assay. Particulars: UACC-257, 48 h, read-out: GI. In a few lines: as §1
Assay [8] relates to SK-MEL-5. Put plainly: Growth inhibition of human SK-MEL-5 cells at 10 uM after 48 hrs by SRB assay. Particulars: SK-MEL-5, 48 h, read-out: GI. In outline:
as §1

A short description of assay [9]: Growth inhibition of human LOXIMVI cells at 10 uM after 48 hrs by SRB assay. As to conditions: LOX IMVI, read-out: GI. In outline:
as §1

Assay [10] relates to SNB-19. The experiment in a line: Growth inhibition of human SNB19 cells at 10 uM after 48 hrs by SRB assay. As to conditions: SNB-19, 48 h, read-out: GI. In outline:
as §1

Assay [11] in a line: Growth inhibition of human SF539 cells at 10 uM after 48 hrs by SRB assay. Particulars: SF-539, 48 h, read-out: GI. In outline: as §1
Assay [12] can be described thus: Growth inhibition of human HCC2998 cells at 10 uM after 48 hrs by SRB assay. As to conditions: HCC 2998, 48 h, read-out: GI. In outline:
as §1

Assay [13] deals with NCI-H322M. The experiment in a line: Growth inhibition of human NCI-H322M cells at 10 uM after 48 hrs by SRB assay. Particulars: read-out: GI. In a few lines: as §1
In assay [14] the test system is NCI-H226. Put plainly: Growth inhibition of human NCI-H226 cells at 10 uM after 48 hrs by SRB assay. Particulars: NCI-H226, 48 h, read-out: GI. In a few lines: as §1
Assay [15] can be described thus: Growth inhibition of human EKVX cells at 10 uM after 48 hrs by SRB assay. Particulars: read-out: GI. In a few lines: as §1
Assay [16] has as its system A549. Put plainly: Growth inhibition of human A549 cells at 10 uM after 48 hrs by SRB assay. Particulars: A549, 48 h, read-out: GI. In a few lines: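 NCI primary one-dose screen. A single concentration of 10^-5 M was added to the cell culture, followed by 48 h incubation and an SRB protein-dye endpoint read spectrophotometrically. Results are growth percentage relative to untreated control cells, reported as % growth inhibition.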

Assay [17] has as its system SR. Put plainly: Growth inhibition of human SR cells at 10 uM after 48 hrs by SRB assay. Particulars: read-out: GI. In a few lines: as §1
Assay [18] can be described thus: Growth inhibition of human MOLT4 cells at 10 uM after 48 hrs by SRB assay. Particulars: MOLT-4, 48 h, read-out: GI. In a few lines: as §1
Assay [19] has as its system K562. Put plainly: Growth inhibition of human K562 cells at 10 uM after 48 hrs by SRB assay. Particulars: K562, 48 h, read-out: GI. In a few lines:
as §1

Assay [20] deals with HL-60(TB). Put plainly: Growth inhibition of human HL-60(TB) cells at 10 uM after 48 hrs by SRB assay. Particulars: HL-60, 48 h, read-out: GI. In a few lines: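 NCI 60-cell-line primary screen: compound added at single concentration 10^-5 M, cultures incubated 48 h; end point by sulforhodamine B protein staining read spectrophotometrically; result given as growth percentage of treated versus untreated control cells, reported as % growth inhibition.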

In the case of `Cc1ccc(C(=O)Nc2ccc(Cl)cc2C(=O)NCc2ccccc2)cc1`, the inhibition of growth at 10 µM in assay [1] is 17%; in assay [2] it was under 10%; in assay [3], 13%; in assay [4] it was under 10%; in assay [5], 21%; in assay [6] it was 16%. Besides, the inhibition of growth at 10 µM in assay [7] was 15%; in [8], 22%; in [9], 21%; in assay [10], under 10%; in assay [11], 16%; in assay [12], 14%. Besides, the inhibition of growth at 10 µM in assay [13] is under 10%; in [14], under 10%; in [15] it was 20%; in [16], 15%; in assay [17], 63%; in assay [18], 49%. Further, the inhibition of growth at 10 µM stood at 70% in assay [19] and 49% in assay [20].

As for `Cc1ccc(C(=O)Nc2ccc(Cl)cc2C(=O)Nc2ccccc2)cc1`, the inhibition of growth at 10 µM is 11% in assay [1]; 16% in assay [2]; under 10% in [3]; 12% in assay [4]; 11% in assay [5]; under 10% in [6]. In addition, the inhibition of growth at 10 µM is under 10% in assay [7]; 13% in [8]; under 10% in assay [9]; 13% in [10]; 29% in [11]; under 10% in [12]. The inhibition of growth at 10 µM in assay [13], in [14], in assay [15] and in assay [16] was under 10% in each case.

As for `Cc1ccc(C(=O)Nc2ccc(Cl)cc2C(=O)Nc2ccccn2)cc1`, the inhibition of growth at 10 µM in assay [1] was 11%; in [2], under 10%; in assay [3], under 10%; in assay [4], under 10%; in [5], 22%; in assay [6] it was 14%. Further, the inhibition of growth at 10 µM is under 10% in [7]; 39% in [8]; under 10% in assay [9]; under 10% in assay [10]; 22% in assay [11]; under 10% in assay [12]. For the same molecule, the inhibition of growth at 10 µM in assay [13] is under 10%; in [14], under 10%; in assay [15], 12%; in assay [16], 13%; in assay [17], under 10%; in assay [19] it was 35%. For the same molecule, the inhibition of growth at 10 µM in [20] stood at 16%.

As for `Cc1ccc(-c2nc3ccc(Cl)cc3c(=O)n2NC(=O)CN)cc1`, the inhibition of growth at 10 µM in [1], in assay [2], in assay [3], in [4], in [5] and in assay [6] was under 10% in each case. Besides, the inhibition of growth at 10 µM in [7] is under 10%; in assay [8] it was under 10%; in assay [9], under 10%; in assay [10], under 10%; in assay [11], 15%; in assay [12], under 10%. Besides, the inhibition of growth at 10 µM in assay [13] was under 10%; in assay [14], 11%; in [15], 22%; in [16] it was under 10%; in assay [17], under 10%; in [18], under 10%. The inhibition of growth at 10 µM in assay [19] and in assay [20] was under 10% each time.

Consider `Cc1ccc(-c2nc3ccc(Cl)cc3c(=O)n2NC(=O)CNN)cc1`, for which the inhibition of growth at 10 µM in assay [1] was under 10%; in assay [2] it was 62%; in assay [3], 11%; in assay [4], 84%; in assay [5] it was 80%; in assay [6], 41%. The inhibition of growth at 10 µM in assay [7] is 23%; in assay [8], 11%; in [9] it was 27%; in [10], 22%; in assay [11], 54%; in [12], under 10%. Also, the inhibition of growth at 10 µM was 29% in assay [13]; 35% in [14]; 34% in assay [15]; 23% in assay [16]; 13% in [17]; under 10% in [18]. Further, the inhibition of growth at 10 µM in assay [19] came out at 11%; in [20], 12%.

Consider `Cc1ccc(C2=Nc3ccc(Cl)cc3C3=NNCC(=O)NN23)cc1`, for which the inhibition of growth at 10 µM in [1] is 11%; in assay [2], 11%; in assay [3], under 10%; in assay [4], under 10%; in assay [5], under 10%; in assay [6], under 10%. Moreover, the inhibition of growth at 10 µM in assay [7], in assay [8], in [9], in assay [10], in assay [11] and in assay [12] was under 10% in each case. The inhibition of growth at 10 µM was under 10% in [13]; under 10% in [14]; 12% in assay [15]; 11% in [16]; under 10% in [17]; under 10% in assay [18]. For the same molecule, the inhibition of growth at 10 µM in [19] and in [20] was under 10% in each case.

Regarding `Cc1ccc(-c2nc3ccc(Cl)cc3c3nnnn23)cc1`, the inhibition of growth at 10 µM in assay [1] was under 10%; in assay [2], 27%; in [3], under 10%; in assay [4], 12%; in [5] it was under 10%; in [6], under 10%. Further, the inhibition of growth at 10 µM in assay [7] was under 10%; in [8], under 10%; in [9], under 10%; in [10], 11%; in assay [11], 18%; in assay [12] it was under 10%. Also, the inhibition of growth at 10 µM in [13] was under 10%; in [14], under 10%; in assay [15], 11%; in assay [16] it was 47%; in assay [17], under 10%; in [18], under 10%. The results for the inhibition of growth at 10 µM in assay [19] and in [20] were 11% and under 10%, respectively.
